# VLA-4 inh: inhibition in a human VLA-4 binding assay. inhibition, % (about 7 µM as worked out from the volumes in the protocol). actives 0.2% (n = 330,000). VLA-4 expressing cells, ligand binding flow cytometry; in the data active = inhibition above about 50%
# Arr AP2 block: blocks beta-arrestin peptide binding to AP2 adaptin. FITC-arrestin peptide / GST-AP2 beads, flow cytometry; AP2 beta2 appendage carries R879A mutation. inhibition, % at 10 µM. actives 0.31% (n = 340,000). AID 504490;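 active = inhibition above a set limit, near 3 SD of compounds lacking own fluorescence, cut at about 54% in these data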
#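 System: GST-AP2 R879A bound to glutathione beads, E. coli-expressed. Also added: 50 nM FITC-arrestin peptide. Schedule: compound with beads 12 min RT, then probe 1 h RT. Signal: bead flow cytometry, FITC channel. Read-out basis: percent response.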
# pCIP destab: lowers stability of the mouse p/CIP coactivator protein | actives 0.01% (n = 290,000) | Q05BA5 | AID 1984 | decrease of EGFP signal, % at 10 µM | F442A p/CIP-EGFP cells, EGFP fluorescence, 16 h;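 active = EGFP signal decrease of at least 30% at 10 µM or well 3 SD below plate mean, unless failing retest; inactive = the rest, including hits failing retest or dose response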
# JMJD2C inh: inhibitors of human GASC-1 (JMJD2C) demethylase | AID 2099 | inhibition, % at 2.35 µM | actives 0.069% (n = 330,000) | GST-JMJD2C(1-420) H3K9me3 demethylation, DELFIA europium;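 active = more than half of a compound's replicate wells show inhibition beyond 50%, single wells judged on their own value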;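 also: signal counts dimethyl H3K9 product captured on neutravidin plate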
# Numbers stand for hits; n = inactive; x = no result shown. Hits are enriched below; roughly 0.57% of the tested compounds scored in any of these assays.
SMILES,VLA-4 inh,Arr AP2 block,pCIP destab,JMJD2C inh
C=C(C(=O)Oc1ccccc1C(C)(C)C)c1ccccc1,54.9,x,x,n
COc1cccc(NC(=O)CSc2nc3c([nH]c4ccccc43)c(=O)n2C)c1,59.6,n,n,n
Cc1cc(C(=O)COC(=O)C2CCN(C(=O)c3ccc(Cl)cc3)CC2)c(C)n1CC1CCCO1 (stereo not drawn),n,n,n,n
COc1cc(-c2ccccc2)nc2ccccc12,n,n,n,n
Cc1ccc(C(=O)Nc2cccc(C(F)(F)F)c2)cc1Nc1cnccn1,n,n,n,n
Cc1ccc(NC(=O)CN2c3cccc4cccc(c34)S2(=O)=O)cc1,n,n,x,n
C[C@H](CO)N1C[C@H](C)[C@@H](CN(C)S(=O)(=O)c2ccc(F)cc2)Oc2ccc(NC(=O)C3CC3)cc2C1=O,n,n,x,62.0
Cc1ccc(-n2ncc3c(=O)[nH]c(SCC(=O)N4CCCCC4)nc32)cc1,n,n,n,n
COC(=O)C(N)Cc1ccc(O)cc1 (stereo not drawn),n,n,n,n
COC(=O)c1sccc1NC(=O)Nc1ccccc1F,n,n,n,n
COc1ccc(Cl)cc1NC(=O)CCCNC(=O)c1ccc(Cl)cc1,n,n,n,n
Cc1nn(CCOc2ccccc2)c(=O)n1-c1ccc(F)cc1,n,n,n,n
COc1ccccc1-n1c(SCC(=O)N2CCCC2)nc2cccnc21,n,n,n,61.5
CCCN1CCN(CCCNC(=S)Nc2ccc3nc(N4CCN(CC)CC4)cc(C)c3c2)CC1,n,n,80,n
CC(C)CC1(C)CNC(=O)NC1,x,n,x,x
Cc1ccc(C(O)P(=O)(OC2CCCCC2)OC2CCCCC2)cc1 (stereo not drawn),n,n,n,n
Brc1ccc(C2Nc3cccc4cccc(c34)N2)o1,n,54,n,n
COc1ccc(/C=N/Nc2cc(=O)n(C)c(=O)n2C)cc1OC,n,n,n,52
O=C(O)c1ccc2c(c1)C(=O)N(CCC1=CCCCC1)C2=O,n,n,n,101.5
O=C(CSc1nnc(CNC(=O)c2ccccc2F)o1)NCCc1ccccc1,n,n,n,107.7
COCc1ccc(CN2CCC(C(=O)Nc3cccc(-c4cscn4)c3)CC2)o1,n,n,n,n
O=[N+]([O-])c1ccc(/C=[N+](\[O-])[C@@H]2CCCC[C@@H]2/[N+]([O-])=C/c2ccc([N+](=O)[O-])o2)o1,n,n,n,88.9
N#CC1=C(N)Oc2cc(N)ccc2C1c1cccc(F)c1 (stereo not drawn),n,n,n,n
Cc1cccc(NC(=O)C2CCCN(S(=O)(=O)c3c(C)nn(C)c3C)C2)n1 (stereo not drawn),n,n,n,63.0
COc1ccc(NC(=O)N(C)C[C@H]2Oc3ccc(NS(=O)(=O)c4cn(C)cn4)cc3C(=O)N([C@H](C)CO)C[C@@H]2C)cc1,x,n,x,x
SMILES,VLA-4 inh,Arr AP2 block,pCIP destab,JMJD2C inh
Cc1ccc(C2=NN(C(=O)CCC(=O)O)C(c3ccc4c(c3)OCO4)C2)cc1 (stereo not drawn),n,n,n,n
COc1ccc(C(=O)NC2CC3CCCC(C2)N3Cc2ccccc2)cc1 (stereo not drawn),n,n,n,60
O=C(c1[nH]ncc1-c1cccc(Br)c1)C1CO1 (stereo not drawn),n,n,n,n
O=C(O)c1cccc(NS(=O)(=O)c2ccc(Cl)c(C(=O)O)c2)c1,n,n,n,n
COc1cccc(C(C[N+](=O)[O-])c2c(C)[nH]n(-c3ccccc3)c2=O)c1 (stereo not drawn),n,n,n,68.9
Cc1cc(C)n2[nH]c(=O)c(N=Nc3ccccc3)c2n1,n,n,n,n
CC(C)CCNC(=O)C1CCN(c2nnc(-n3cccc3)s2)CC1,n,n,n,n
Cc1cccc(C)c1NS(=O)(=O)c1cc2c3c(c1)CC(=O)N3CCC2,n,n,n,54
COc1ccc(NC(=O)N(C)C[C@H]2Oc3c(NS(=O)(=O)c4cn(C)cn4)cccc3C(=O)N([C@H](C)CO)C[C@@H]2C)cc1,n,n,x,57.9
O=C(c1cccc(C(=O)N2CCN(Cc3ccccc3)CC2)c1)N1CCN(Cc2ccccc2)CC1,n,n,n,n
O=C(CNC(=O)c1ccccc1O)N/N=C/c1cc(Br)ccc1OC(=O)/C=C/c1ccco1,n,x,n,54
CC(C)=CCN1CCN(Cc2cn[nH]c2C2CCCCC2)CC1CCO (stereo not drawn),n,x,n,53.3
O=c1cc(NC2CCCCCC2)[nH]c(=O)[nH]1,n,n,n,54
Cc1nc2ccc(CN(C)c3ccc(C(=O)N[C@@H](CCC(=O)O)C(=O)O)s3)cc2c(=O)[nH]1,52,x,x,n
CCN(CC)c1ccc(C(=C2C=CC(=[N+](CC)CC)C=C2)c2ccc(N(CC)CC)cc2)cc1,x,90.2,x,x
COc1ccccc1NC(=O)COC(=O)c1[nH]c(=O)[nH]c(=O)c1N,n,n,x,53
O=C(COc1ccc(Cl)cc1)NCCCn1ccnc1,n,n,n,n
c1ccc(Nc2cccc(Nc3ccccc3)c2)cc1,n,n,n,n
CC(=O)N(C)C1=C(N2CCOCC2)C(=O)c2ccccc2C1=O,n,n,n,99
Cc1n[nH]c(=S)n(/N=C/c2cccc([N+](=O)[O-])c2)c1=O,n,n,n,n
CC(c1ccccc1)N1CNc2c(c(=O)n(C)c(=O)n2C)C1 (stereo not drawn),n,n,n,n
N#C/C(N=Nc1ccccc1O)=N\Nc1ccccc1O,n,n,x,86.7
Clc1ccc(C2Nc3cccc4cccc(c34)N2)cc1Cl,n,n,n,n
O=c1[nH]c2ccc(NC(=S)Nc3ccc(Cl)cc3Cl)cc2[nH]1,n,n,n,n
Cc1nc(NC(=O)c2cc3c(s2)CCCCC3)sc1C(=O)N(C)C,n,n,n,n
SMILES,VLA-4 inh,Arr AP2 block,pCIP destab,JMJD2C inh
Cc1cc(C(C)(C)C)cc(C)c1CCNC(=O)c1c(C)noc1C,x,n,x,x
O=C(c1cccc(Cl)c1)N1CCN(Cc2ccncc2)CC1,x,n,29,x
Cc1nn(C)c(N)c1C(O)(c1nccn1C)C(F)(F)F (stereo not drawn),n,n,n,80.6
CN1CCN(/N=C/c2c3ccccc3c(Cl)c3ccccc23)CC1,57,n,n,n
CCc1nnc(N/N=C/c2cc(Br)c(O)cc2O)n1N,n,n,n,58
CCC(C)NC(=O)Cc1cn(C)c2ccccc12 (stereo not drawn),n,n,n,n
CCOC(=O)N1CCc2c(sc3ncn(Cc4ccc(F)cc4)c(=O)c23)C1,n,n,n,n
CCOC(=O)C1=C(Cc2ccc(OC)cc2)C(=O)c2ccccc2C1=O,x,55,n,x
CCO[C@@H]1OC(C(=O)NC2CC2)=C[C@H](c2c[nH]c3ccccc23)[C@H]1CCCO,n,n,n,52
Cc1cccc(C(=O)N/N=C/C(C)Cc2ccc3c(c2)OCO3)c1 (stereo not drawn),n,n,n,67
Cc1cccn2c(=O)c(C(=O)NC3CC(C)CC(C)(C)C3)c(O)nc12 (stereo not drawn),n,n,x,52.5
CC(C)(C)c1cc(C(c2cccnc2)N2CCN(CCO)CC2)cc(C(C)(C)C)c1O (stereo not drawn),50.0,n,n,n
O=C(COC(=O)CCCCCN=C1NS(=O)(=O)c2ccccc21)Nc1ccc(Cl)c(Cl)c1,n,n,n,n
CS(=O)(=O)N1CCC(C(=O)Nc2cccc(C(F)(F)F)c2)CC1,n,n,n,n

# Screens: PubChem BioAssay, several laboratories
